{"source": "ChEMBL document CHEMBL4616692", "about": "“Structure-Guided Optimization of Replication Protein A (RPA)-DNA Interaction Inhibitors” (ACS Med Chem Lett, 2020)", "key": {"[1]": {"experiment": "Inhibition of 5'[32P]-labeled 34 base ssDNA binding to recombinant full length human RPA expressed in Escherichia coli cells preincubated for 30 mins followed by labeled DNA addition and measured after 5 mins by electrophoretic mobility shift assay", "method_in_brief": "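Purified heterotrimeric human RPA without tags or modifications, binding to ssDNA read by EMSA. […] IC50 is the mean of at least three independent experiments, reported as mean ± SD.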"}, "[2]": {"experiment": "Aqueous solubility of compound in unbuffered H2O at pH 7 by absorbance spectroscopy based LC-MS analysis", "type": "physicochemical", "details": "buffer", "method_in_brief": "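Aqueous solubility was measured in three independent determinations and reported as mean and SD.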"}, "[3]": {"experiment": "Drug uptake in human H460 cells at 20 uM incubated for 4 hrs by LC-MS analysis", "type": "ADME, cell-based", "details": "nci-h460, 4 h", "method_in_brief": "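H460 NSCLC cells. Individual points come from three independent determinations and are reported as mean and SD.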"}, "Salmon testes DNA": {"test_system": "Salmon testes DNA", "experiment": "Displacement of SYBR-green from salmon sperm DNA assessed as DNA intercalation by measuring reduction in fluorescence at 5 to 20 uM after 5 mins by fluorescent intercalator displacement assay", "type": "nucleic-acid assay", "details": "Salmonidae", "method_in_brief": "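Sybr-green intercalator bound to DNA. Displacement was read as a fall in fluorescence across a range of compound concentrations. Doxorubicin served as the positive control.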"}, "Homo sapiens": {"species_on_record": "Homo sapiens", "experiment": "Inhibition of 5'[32P]-labeled 34 base ssDNA binding to SUMO-His6-tagged RPA DBD A/B domain (181-432 residues) (unknown origin) expressed in Escherichia coli BL21 (DE3) cells preincubated for 30 mins followed by labeled DNA addition and measured after 5 mins by electrophoretic mobility shift assay"}, "[4]": {"experiment": "Irreversible inhibition of RPA (unknown origin)", "parameters": "species or system Homo sapiens"}}, "note": "The source made the active and inactive calls. The calls are words filed in the database; no cut-off is given here.", "data": [{"smiles": "CCOc1ccc2cc(C3CC(c4ccc(I)cc4)=NN3C(=O)CCCC(=O)NCCN3CCOCC3)c(Cl)nc2c1", "note": "(stereo not given)", "values": [{"measurement": "IC50", "setting": "[1]; read-out: IC50", "result": 10.5, "unit": "µM"}]}, {"smiles": "CCOc1ccc2cc(C3CC(c4ccc(-c5ccc(F)nc5)cc4)=NN3C(=O)CCCC(=O)NCCCN3CCOCC3)c(Cl)nc2c1", "note": "(stereo not given)", "values": [{"measurement": "IC50", "setting": "[1]; read-out: IC50", "result": 2.3, "unit": "µM"}, {"measurement": "solubility", "setting": "[2]", "result": "Soluble"}, {"measurement": "Drug uptake", "setting": "[3]", "result": "Active"}]}, {"smiles": "CCOc1ccc2cc(C3CC(c4ccc(-c5ccc(Cl)nc5)cc4)=NN3C(=O)CCCC(=O)NCCCN3CCOCC3)c(Cl)nc2c1", "note": "(stereo not given)", "values": [{"measurement": "IC50", "setting": "[1]; read-out: IC50", "result": 4, "unit": "µM"}, {"measurement": "solubility", "setting": "[2]", "result": "Soluble"}, {"measurement": "Drug uptake", "setting": "[3]", "result": "Active"}, {"measurement": "inhibition", "setting": "Salmon testes DNA", "result": "inactive"}]}, {"smiles": "CCOc1ccc2cc(C3CC(c4ccc(I)cc4)=NN3C(=O)CCCC(=O)N3CCOCC3)c(Cl)nc2c1", "note": "(stereo not given)", "values": [{"measurement": "IC50", "setting": "[1]; read-out: IC50", "result": 6.6, "unit": "µM"}]}, {"smiles": "CCOc1ccc2cc(C3CC(c4ccc(N)cc4)=NN3C(=O)CCCC(=O)O)c(Cl)nc2c1", "note": "(stereo not given)", "values": [{"measurement": "IC50", "setting": "[1]; read-out: IC50", "result": 2.3, "unit": "µM"}, {"measurement": "inhibition", "setting": "Salmon testes DNA", "result": "inactive"}]}, {"smiles": "C=CC(=O)Oc1ccc(C2=NN(C(=O)CCCC(=O)O)C(c3cc4ccc(OCC)cc4nc3Cl)C2)cc1", "note": "(stereo not given)", "values": [{"measurement": "IC50", "setting": "[1]; read-out: IC50", "result": 8.9, "unit": "µM"}]}, {"smiles": "CCOc1ccc2cc(C3CC(c4ccc(I)cc4)=NN3C(=O)CCCC(=O)O)c(Cl)nc2c1", "note": "(stereo not given)", "values": [{"measurement": "IC50", "setting": "[1]; read-out: IC50", "result": "15.3 to 18", "unit": "µM"}, {"measurement": "solubility", "setting": "[2]", "result": "Soluble"}, {"measurement": "Drug uptake", "setting": "[3]", "result": "Not Active"}]}, {"smiles": "COc1cccc2c1C(=O)c1c(O)c3c(c(O)c1C2=O)C[C@@](O)(C(=O)CO)C[C@@H]3O[C@H]1C[C@H](N)[C@H](O)[C@H](C)O1", "values": [{"measurement": "inhibition", "setting": "Salmon testes DNA", "result": "Dose-dependent effect"}]}, {"smiles": "CCOc1ccc2cc(C3CC(c4ccc(-c5ccc(Cl)nc5)cc4)=NN3C(=O)CCCC(=O)O)c(Cl)nc2c1", "note": "(stereo not given)", "values": [{"measurement": "inhibition", "setting": "Homo sapiens", "result": "Active"}, {"measurement": "IC50", "setting": "[1]; read-out: IC50", "result": 1.6, "unit": "µM"}, {"measurement": "solubility", "setting": "[2]", "result": "Soluble"}, {"measurement": "Drug uptake", "setting": "[3]", "result": "Active"}, {"measurement": "inhibition", "setting": "Salmon testes DNA", "result": "inactive"}]}, {"smiles": "CCOc1ccc2cc(C3CC(c4ccc(-c5ccc(F)nc5)cc4)=NN3C(=O)CCCC(=O)O)c(Cl)nc2c1", "note": "(stereo not given)", "values": [{"measurement": "IC50", "setting": "[1]; read-out: IC50", "result": 2.6, "unit": "µM"}, {"measurement": "solubility", "setting": "[2]", "result": "Soluble"}]}, {"smiles": "CCOc1ccc2cc(C3CC(c4ccc(OC(=O)N5CCOCC5)cc4)=NN3C(=O)CCCC(=O)O)c(Cl)nc2c1", "note": "(stereo not given)", "values": [{"measurement": "IC50", "setting": "[1]; read-out: IC50", "result": "> 25", "unit": "µM"}]}, {"smiles": "CCOc1ccc2cc(C3CC(c4ccc(-c5ccco5)cc4)=NN3C(=O)CCCC(=O)O)c(Cl)nc2c1", "note": "(stereo not given)", "values": [{"measurement": "inhibition", "setting": "Homo sapiens", "result": "Active"}, {"measurement": "IC50", "setting": "[1]; read-out: IC50", "result": 2.1, "unit": "µM"}, {"measurement": "inhibition", "setting": "Salmon testes DNA", "result": "inactive"}]}, {"smiles": "CCOc1ccc2cc(C3CC(c4ccc(Br)cc4)=NN3C(=O)CCC(=O)O)c(Cl)nc2c1", "note": "(stereo not given)", "values": [{"measurement": "IC50", "setting": "[1]; read-out: IC50", "result": 38, "unit": "µM"}]}, {"smiles": "CCOc1ccc2cc(C3CC(c4ccc(-c5ccc(Br)nc5)cc4)=NN3C(=O)CCCC(=O)O)c(Cl)nc2c1", "note": "(stereo not given)", "values": [{"measurement": "inhibition", "setting": "Homo sapiens", "result": "Active"}, {"measurement": "IC50", "setting": "[1]; read-out: IC50", "result": 1, "unit": "µM"}, {"measurement": "inhibition", "setting": "Salmon testes DNA", "result": "inactive"}]}, {"smiles": "CCOc1ccc2cc(C3CC(c4ccc(O)cc4)=NN3C(=O)CCCC(=O)O)c(Cl)nc2c1", "note": "(stereo not given)", "values": [{"measurement": "IC50", "setting": "[1]; read-out: IC50", "result": "> 25", "unit": "µM"}]}, {"smiles": "CCOc1ccc2cc(C3CC(c4ccc(-c5ccc(C(F)(F)F)nc5)cc4)=NN3C(=O)CCCC(=O)O)c(Cl)nc2c1", "note": "(stereo not given)", "values": [{"measurement": "IC50", "setting": "[1]; read-out: IC50", "result": 4.3, "unit": "µM"}, {"measurement": "solubility", "setting": "[2]", "result": "Soluble"}]}, {"smiles": "CCOc1ccc2cc(C3CC(c4ccc(Br)cc4)=NN3C(=O)CCCC(=O)O)c(Cl)nc2c1", "note": "(stereo not given)", "values": [{"measurement": "IC50", "setting": "[1]; read-out: IC50", "result": 19.2, "unit": "µM"}, {"measurement": "solubility", "setting": "[2]", "result": "Soluble"}]}, {"smiles": "CCOc1ccc2cc(C3CC(c4ccc(-c5ccc(C(F)(F)F)nc5)cc4)=NN3C(=O)CCCC(=O)NCCCN3CCOCC3)c(Cl)nc2c1", "note": "(stereo not given)", "values": [{"measurement": "IC50", "setting": "[1]; read-out: IC50", "result": 5.8, "unit": "µM"}, {"measurement": "solubility", "setting": "[2]", "result": "Soluble"}, {"measurement": "Drug uptake", "setting": "[3]", "result": "Active"}]}, {"smiles": "CCOc1ccc2cc(C3CC(c4ccc(-c5ccoc5)cc4)=NN3C(=O)CCCC(=O)O)c(Cl)nc2c1", "note": "(stereo not given)", "values": [{"measurement": "IC50", "setting": "[1]; read-out: IC50", "result": 6.7, "unit": "µM"}]}, {"smiles": "CCOc1ccc2cc(C3CC(c4ccc(I)cc4)=NN3c3cccc(C(=O)O)c3)c(Cl)nc2c1", "note": "(stereo not given)", "values": [{"measurement": "IC50", "setting": "[1]", "result": "Not Active"}]}, {"smiles": "CCOc1ccc2cc(C3CC(c4ccc([N+](=O)[O-])cc4)=NN3C(=O)CCCC(=O)O)c(Cl)nc2c1", "note": "(stereo not given)", "values": [{"measurement": "IC50", "setting": "[1]; read-out: IC50", "result": "> 25", "unit": "µM"}]}, {"smiles": "CC1(C)[C@@H]2CC[C@@]1(C)[C@H](OC(=O)CI)C2", "values": [{"measurement": "IC50", "setting": "[4]", "result": 10, "unit": "µM"}]}, {"smiles": "CCOc1ccc2cc(C3CC(c4ccc(I)cc4)=NN3C(=O)CCCC(=O)NCCCN3CCOCC3)c(Cl)nc2c1", "note": "(stereo not given)", "values": [{"measurement": "IC50", "setting": "[1]; read-out: IC50", "result": 4.9, "unit": "µM"}, {"measurement": "solubility", "setting": "[2]", "result": "Soluble"}, {"measurement": "Drug uptake", "setting": "[3]", "result": "Active"}, {"measurement": "inhibition", "setting": "Salmon testes DNA", "result": "inactive"}]}, {"smiles": "CCOc1ccc2cc(C3CC(c4ccc(Br)cc4)=NN3C(=O)CCCC(=O)NCCCN3CCOCC3)c(Cl)nc2c1", "note": "(stereo not given)", "values": [{"measurement": "IC50", "setting": "[1]; read-out: IC50", "result": 10, "unit": "µM"}, {"measurement": "solubility", "setting": "[2]", "result": "Soluble"}]}, {"smiles": "CCOc1ccc2cc(C3CC(c4ccc(-c5ccc(N6CCOCC6)cc5)cc4)=NN3C(=O)CCCC(=O)O)c(Cl)nc2c1", "note": "(stereo not given)", "values": [{"measurement": "inhibition", "setting": "Homo sapiens", "result": "Active"}, {"measurement": "IC50", "setting": "[1]; read-out: IC50", "result": 3.1, "unit": "µM"}]}, {"smiles": "CC1(C)[C@@H]2CC[C@@]1(C)[C@H](OC(=O)CBr)C2", "values": [{"measurement": "IC50", "setting": "[4]", "result": 16, "unit": "µM"}]}, {"smiles": "CCOC(=O)CCCC(=O)N1N=C(c2ccc(I)cc2)CC1c1cc2ccc(OCC)cc2nc1Cl", "note": "(stereo not given)", "values": [{"measurement": "IC50", "setting": "[1]", "result": "Not Active"}]}, {"smiles": "CCOc1ccc2cc(C3CC(c4ccc(-c5cnoc5)cc4)=NN3C(=O)CCCC(=O)O)c(Cl)nc2c1", "note": "(stereo not given)", "values": [{"measurement": "inhibition", "setting": "Homo sapiens", "result": "Active"}, {"measurement": "IC50", "setting": "[1]; read-out: IC50", "result": 1.7, "unit": "µM"}]}]}
